Shown are actives, neighbours in structure and some others; about 3.6% of the full set was active somewhere.
PfHsp90 set2 = inhibits growth of yeast expressing Plasmodium falciparum Hsp90; S. cerevisiae expressing PfHsp90, BacTiter-Glo ATP, 48 h; yeast lacking PDR1 and PDR3 efflux regulators; inhibition, % at 9.4 µM; actives 0.32% (n = 310,000);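 active = every replicate shows inhibition above about 80%, whatever the replicate mean, limit read from the data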;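 note: 0% = DMSO neutral controls and 100% = 20 µM radicicol positive controls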
Beta cell apopt = blocks beta cell apoptosis; INS-1E cytokine-induced death, ATP luminescence, 48 h; percent of positive-control rescue, neutral wells zero; protection from apoptosis, % (concentration not given with the values); actives 0.8% (n = 300,000); AID 435005;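 active = Every replicate reaches about 75%, or at least half do and their mean reaches it too, limit read from the data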;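 note: 0% = cytokine-treated negative control wells and 100% = positive control rescue; higher means more ATP so stronger rescue from cytokine killing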
CSC inhib = blocks cancer stem cells; cancer stem cell-like cells viability, luminescence; inhibition, % at 7.5 µM; actives 1.1% (n = 300,000); AID 2717; in the data active = inhibition above about 75%; tested in HMLE shEcad cells
HIF act = HIF pathway transcriptional activation. U2OS HRE-luciferase reporter, luminescence; normalized: DMSO 0%, desferrioxamine 100%. activation, % at 7.5 µM (by protocol). actives 0.32% (n = 300,000);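 active = mean activation of at least 10% of the iron chelator positive control signal, with at least half of replicates also reaching 10%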
T cruzi repl = T. cruzi replication inhibition; actives 1.4% (n = 300,000); inhibition, % (test concentration not listed); T. cruzi beta-gal in NIH3T3, luminescence, 90 h;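 active = mean inhibition across valid replicates above about 55%, limit read from the data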;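 note: signal also drops with host cell toxicity which is not excluded here; 0% = plate median of DMSO wells and 100% = zero luminescence signal; higher percent means less beta-gal luminescence so fewer parasites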
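Incubation – ≥90 h infection period, 3 h prior cell attachment · System – NIH/3T3 fibroblasts plus reporter T. cruzi · Doses – compound pinned at 50 nL/well, DMSO · Read-out basis – percent inhibition of parasite-derived β-gal signal · Signal – luminescent β-galactosidase signal after 60 min lysis · Also added – 5000 T. cruzi trypomastigotes/well · Medium – Low-serum DMEM with 2% FBS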
SKKanGAS inh = inhibitors of SKKanGAS S. pyogenes growth in kanamycin (SK-promoter or general growth effect). inhibition, % at 7.5 µM. actives 1.3% (n = 300,000). BacTiter-Glo, 6 h;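 active = mean replicate score, as percent of positive control median, at least 50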;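 note: strain carries kanamycin resistance gene driven by streptokinase promoter and grows in 40 µg/ml kanamycin; loss of luminescence reflects streptokinase promoter inhibition or plain growth inhibition; 0% = median of DMSO wells and 100% = positive control at its reference dose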
Starred values were filed as active, the others as inactive.

How did CC(C)CNc1nnnc2c1sc1nc(N3CCOCC3)c3c(c12)CC(C)(C)SC3 do in these assays?
PfHsp90 set2: -45; Beta cell apopt: 19; CSC inhib: -6; HIF act: -4; T cruzi repl: 46; SKKanGAS inh: 23

How did CCc1nnc(NC(=O)c2csc3c2CCC(C)C3)s1 (centres undefined) do in these assays?
Beta cell apopt: -2; CSC inhib: -10; HIF act: 4; T cruzi repl: -4; SKKanGAS inh: 0

How did CCCOc1ccc(C(=O)NNC(=S)NC(=O)c2cccs2)cc1 do in these assays?
PfHsp90 set2: 9; Beta cell apopt: 41; CSC inhib: 49; HIF act: -1; T cruzi repl: 21; SKKanGAS inh: 74*

Results for O=C(CSc1nnc(NC(=O)C2CC(=O)N(c3ccc(F)cc3)C2)s1)NCc1ccco1 (centres undefined) ?
PfHsp90 set2: -17; CSC inhib: -15; HIF act: 0; T cruzi repl: -4; SKKanGAS inh: 54*

How did CC(Oc1ccccc1F)c1nnc(SCC(=O)NCc2ccc3c(c2)OCO3)o1 (centres undefined) do in these assays?
PfHsp90 set2: -15; Beta cell apopt: 0; CSC inhib: 2

Results for O=C(O)c1ccc(N=Cc2c(O)ccc3oc4c(c23)CCCC4)cc1 ?
PfHsp90 set2: -20; Beta cell apopt: -11; CSC inhib: 24; T cruzi repl: -4; SKKanGAS inh: 15

Results for CNC(=O)c1c(NC(=O)c2ccc(N3C(=O)CCC3=O)cc2)sc2c1CCC(C)C2 (centres undefined) ?
PfHsp90 set2: 0; Beta cell apopt: 0; CSC inhib: -5; HIF act: 0; T cruzi repl: -4; SKKanGAS inh: 61*

What do the screens show for `CC(C)CN(C(=O)c1ccco1)C1CCS(=O)(=O)C1` (centres undefined)?
Beta cell apopt: -2; CSC inhib: -5; HIF act: 3; T cruzi repl: -7; SKKanGAS inh: -2

What do the screens show for `CCc1nc(N2CCN(C(=O)c3ccccc3)CC2)c2c3c(sc2n1)CCCC3`?
HIF act: -1; T cruzi repl: 33; SKKanGAS inh: 16

Results for Nc1ccc2nc3c(=O)n(CCc4ccccc4)c(=O)[nH]c3nc2c1 ?
Beta cell apopt: 11; CSC inhib: 77*; HIF act: 0; T cruzi repl: -2; SKKanGAS inh: 26

How did COc1ccccc1NS(=O)(=O)c1ccc(NC(=O)c2nc3nc(C)cc(C(F)F)n3n2)cc1 do in these assays?
PfHsp90 set2: -7; Beta cell apopt: -16; CSC inhib: -11; HIF act: -1; T cruzi repl: 18; SKKanGAS inh: 1

What do the screens show for `O=C(c1ccc(Br)cc1)N(c1ccccn1)C1CCCCC1`?
PfHsp90 set2: -3; Beta cell apopt: 0; CSC inhib: 6; HIF act: 0; T cruzi repl: 4; SKKanGAS inh: -7

What do the screens show for `COc1ccc2cc1Oc1ccc(cc1)C[C@H]1c3c(cc(OC)c4c3Oc3c(ccc5c3[C@H](C2)N(C)CC5)O4)CCN1C`?
PfHsp90 set2: 14; Beta cell apopt: 122*; CSC inhib: 105*

How did COc1ccc(-c2cc3nc(-c4ccccc4)cc(N4CCCC(O)C4)n3n2)cc1 (centres undefined) do in these assays?
PfHsp90 set2: -33; Beta cell apopt: 18; CSC inhib: 94*; HIF act: 0; T cruzi repl: inconclusive; SKKanGAS inh: 54*

Results for CC1CCc2c(C(=O)Nc3cccc(-c4nn[nH]n4)c3)csc2C1 (centres undefined) ?
PfHsp90 set2: -39; CSC inhib: -9; HIF act: 0; T cruzi repl: -1; SKKanGAS inh: 56*

How did C=CCOc1c(Cl)cc(CNc2ccc(C)c(Cl)c2)cc1OC do in these assays?
Beta cell apopt: 47; CSC inhib: 54; HIF act: 2; T cruzi repl: 55*; SKKanGAS inh: 42

Results for O=C(Nc1ccc2c(c1)OCO2)c1ccc([N+](=O)[O-])cc1[N+](=O)[O-] ?
PfHsp90 set2: 1; Beta cell apopt: 6; HIF act: 0; T cruzi repl: 51; SKKanGAS inh: -6

Results for CCOC(=O)Nc1sc(C)nc1-c1ccccc1 ?
PfHsp90 set2: 0; Beta cell apopt: -14; CSC inhib: 8; HIF act: 0; T cruzi repl: -21; SKKanGAS inh: -8

Screening data as filed in PubChem.
